Reference: ChEMBL document CHEMBL3576866, “Discovery of a Cyclic Boronic Acid β-Lactamase Inhibitor (RPX7009) with Utility vs Class A Serine Carbapenemases” (J Med Chem, 2015)

Experiments:
Escherichia coli [1] = assay: Inhibition of Escherichia coli EC1011 TEM-26 assessed as cefepime MIC at 4 ug/ml by broth microdilution method
Outline: (§1)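 CLSI broth microdilution (M07-A9) against clinical strains expressing serine β-lactamases.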

Klebsiella pneumoniae [2] = assay: Inhibition of Klebsiella pneumoniae KP1004 KPC-2 assessed as meropenem MIC at 4 ug/ml by broth microdilution method
Outline: (§2)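 CLSI broth microdilution (M07-A9, 2012) MIC of the carbapenem against clinical serine carbapenemase-producing strain, tested alone and with the inhibitor held at a fixed 4 μg/mL.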

Klebsiella pneumoniae [3] = assay: Inhibition of Klebsiella pneumoniae KP1010 SHV-12 assessed as cefepime MIC at 4 ug/ml by broth microdilution method; outline: as §1
Escherichia coli [4] = assay: Inhibition of Escherichia coli EC1009 TEM-10 assessed as cefepime MIC at 4 ug/ml by broth microdilution method; outline: as §1
[5] = target: Beta-lactamase (Enterobacter cloacae) (UniProt G8A3U3); assay: Inhibition of Enterobacter cloacae ECL1003 TEM assessed as cefepime MIC at 4 ug/ml by broth microdilution method
Klebsiella pneumoniae [6] = assay: Inhibition of Klebsiella pneumoniae KP1005 CTX-M-14 assessed as cefepime MIC at 4 ug/ml by broth microdilution method
[7] = target: Beta-lactamase TEM (Enterobacter cloacae) (UniProt Q6W9J1); assay: Inhibition of Enterobacter cloacae ECL1058 TEM-1 assessed as meropenem MIC at 4 ug/ml by broth microdilution method
[8] = target: Beta lactamase TEM-1 (Klebsiella pneumoniae) (UniProt Q7B899); assay: Inhibition of Klebsiella pneumoniae KP1084 TEM-1 assessed as meropenem MIC at 4 ug/ml by broth microdilution method; outline: as §2
Enterobacter cloacae = assay: Inhibition of Enterobacter cloacae ECL1003 SHV assessed as cefepime MIC at 4 ug/ml by broth microdilution method; outline: as §1
[9] = target: Carbapenem-hydrolyzing beta-lactamase KPC (Klebsiella oxytoca) (UniProt Q848S6); assay: Inhibition of Klebsiella oxytoca KX1019 KPC-2 assessed as meropenem MIC at 4 ug/ml by broth microdilution method; outline: as §2
Dipeptidyl peptidase 2 = Dipeptidyl peptidase 2 (Homo sapiens, UniProt Q9UHL4); assay: Inhibition of dipeptidyl peptidase 7 (unknown origin) using H-Lys-Pro-AMC as substrate preincubated for 10 mins followed by substrate addition measured for 30 mins by spectrophotometric analysis
Outline: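 DPP7 (commercial) in 50 mM Na-acetate, pH 5.8. Preincubated 10 min at 37 °C with inhibitor at several concentrations, then H-Lys-Pro-AMC (listed at 100 μM) added and fluorescence monitored for 30 min. Activity was relative to a no-treatment control; IC50 is the concentration giving half inhibition.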

[10] = target: Carbapenem-hydrolyzing beta-lactamase KPC (Klebsiella pneumoniae) (UniProt Q9F663); assay: Inhibition of Klebsiella pneumoniae KP1083 KPC-3 assessed as meropenem MIC at 4 ug/ml by broth microdilution method; outline: as §2
Klebsiella aerogenes = assay: Inhibition of Enterobacter aerogenes EA1028 OXA-30 assessed as cefepime MIC at 4 ug/ml by broth microdilution method; outline: as §1
[11] = target: Beta lactamase TEM-1 (Klebsiella pneumoniae) (UniProt Q7B899); assay: Inhibition of Klebsiella pneumoniae KP1004 TEM-1 assessed as biapenem MIC at 4 ug/ml by broth microdilution method; outline: as §2
[12] = target: Carbapenem-hydrolyzing beta-lactamase KPC (Klebsiella oxytoca) (UniProt Q848S6); assay: Inhibition of Klebsiella oxytoca KX1019 KPC-2 assessed as ertapenem MIC at 4 ug/ml by broth microdilution method
Klebsiella pneumoniae [13] = assay: Inhibition of Klebsiella pneumoniae KP1082 KPC-2 assessed as meropenem MIC at 4 ug/ml by broth microdilution method; outline: as §2

Sequence of Beta lactamase TEM-1 (Klebsiella pneumoniae) (Q7B899 as listed by the source): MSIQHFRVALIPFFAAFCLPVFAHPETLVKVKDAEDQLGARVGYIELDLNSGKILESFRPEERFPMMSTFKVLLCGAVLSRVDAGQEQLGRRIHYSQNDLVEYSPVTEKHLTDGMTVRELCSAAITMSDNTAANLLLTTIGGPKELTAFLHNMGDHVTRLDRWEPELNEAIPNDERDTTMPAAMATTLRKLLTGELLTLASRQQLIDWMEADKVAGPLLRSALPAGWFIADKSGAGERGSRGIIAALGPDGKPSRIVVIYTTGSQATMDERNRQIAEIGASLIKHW
Sequence of Carbapenem-hydrolyzing beta-lactamase KPC (Klebsiella oxytoca) (Q848S6 whole entry): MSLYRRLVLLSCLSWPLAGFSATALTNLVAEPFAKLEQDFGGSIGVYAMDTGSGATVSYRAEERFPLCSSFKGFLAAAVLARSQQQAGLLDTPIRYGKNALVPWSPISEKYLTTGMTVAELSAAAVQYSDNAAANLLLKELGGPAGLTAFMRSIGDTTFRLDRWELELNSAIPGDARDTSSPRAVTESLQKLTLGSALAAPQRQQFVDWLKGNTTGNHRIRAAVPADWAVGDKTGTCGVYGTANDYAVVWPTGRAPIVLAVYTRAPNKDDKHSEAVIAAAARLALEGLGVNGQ
Sequence of Beta-lactamase TEM (Enterobacter cloacae) (Q6W9J1 as listed by the source): as the sequence (Q7B899 as listed by the source) above
Sequence of Carbapenem-hydrolyzing beta-lactamase KPC (Klebsiella pneumoniae) (Q9F663 whole entry): as the sequence (Q848S6 whole entry) above
Sequence of Beta-lactamase (Enterobacter cloacae) (G8A3U3 as listed by the source): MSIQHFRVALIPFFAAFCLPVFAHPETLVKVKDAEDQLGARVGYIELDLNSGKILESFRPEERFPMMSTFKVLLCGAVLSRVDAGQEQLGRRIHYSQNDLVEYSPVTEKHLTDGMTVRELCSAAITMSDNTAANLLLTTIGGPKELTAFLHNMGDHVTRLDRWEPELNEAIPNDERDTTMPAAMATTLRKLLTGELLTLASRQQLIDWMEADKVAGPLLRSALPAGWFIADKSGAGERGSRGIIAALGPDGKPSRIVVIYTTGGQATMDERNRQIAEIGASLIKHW

For `O=C(O)C[C@@H]1CC[C@H](NC(=O)Cc2cccs2)B(O)O1` [VABORBACTAM], the MIC (Escherichia coli [1]) was 2 µg/mL, the MIC (Klebsiella pneumoniae [2]) was at most 0.06 µg/mL and the MIC (Klebsiella pneumoniae [3]) was 0.25 µg/mL. For the same compound, the MIC (Escherichia coli [4]) was 4 µg/mL, the MIC [5] was 8 µg/mL and the MIC (Klebsiella pneumoniae [6]) was 4 µg/mL. For the same compound, the MIC [7] was under 0.06 µg/mL, the MIC [8] was 0.5 µg/mL and the MIC (Enterobacter cloacae) was 8 µg/mL. It also gave an MIC [9] of under 0.06 µg/mL, an IC50 (Dipeptidyl peptidase 2) of over 1000 µM and an MIC [10] of under 0.06 µg/mL. It also gave an MIC (Klebsiella aerogenes) of 0.5 µg/mL, an MIC [11] of under 0.06 µg/mL and an MIC [12] of 0.25 µg/mL. The MIC (Klebsiella pneumoniae [13]) was at most 0.06 µg/mL.
